Structures are written as SMILES. The source made the active and inactive calls. The rule behind the calls is not given here.

The subject of one experiment is SF-268. The experiment in a line: Anticancer activity against human SF-268 cells assessed as cell growth inhibition incubated for 48 hrs by SRB method. The class given is functional. In short, it runs like this: (§1)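 NCI-60 panel (DTP). Cells in RPMI 1640 with 5% FBS, 2 mM L-glutamine, seeded at 5,000–40,000 per well by doubling time and preincubated 24 h at 37 °C, 5% CO2. Time-zero plates TCA-fixed. DMSO stocks diluted in medium with gentamicin, tested at 100 μM, 10 μM, 1 μM, 0.1 μM and 10 nM for 48 h. Cells fixed with cold TCA, stained with SRB, absorbance read at 515 nm.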

For another experiment, the system named is M14. Put plainly: Anticancer activity against human M14 cells assessed as cell growth inhibition incubated for 48 hrs by SRB method. The class given is functional. In short, it runs like this:
as §1

In another experiment the test system is OVCAR-8. The experiment in a line: Anticancer activity against human OVCAR-8 cells assessed as cell growth inhibition incubated for 48 hrs by SRB method. It counts as functional. In short, it runs like this: as §1
In general terms: In SRB staining, fixed cells bind dye roughly in proportion to their protein.

For the next experiment, the system named is NCI-H322M. Put plainly: Anticancer activity against human NCI-H322M cells assessed as cell growth inhibition incubated for 48 hrs by SRB method. The class given is functional. Put shortly:
as §1

Another experiment has as its system 786-0. The experiment in a line: Anticancer activity against human 786-0 cells assessed as cell growth inhibition incubated for 48 hrs by SRB method. It counts as functional. Put shortly: as §1
In the next experiment the test system is EKVX. The experiment in a line: Anticancer activity against human EKVX cells assessed as cell growth inhibition incubated for 48 hrs by SRB method. It counts as functional. In short, it runs like this: as §1
The next experiment deals with MDA-MB-468. The experiment in a line: Anticancer activity against human MDA-MB-468 cells assessed as cell growth inhibition incubated for 48 hrs by SRB method. It counts as functional. In short, it runs like this:
as §1

A further experiment concerns UO-31. Put plainly: Anticancer activity against human UO-31 cells assessed as cell growth inhibition incubated for 48 hrs by SRB method. It counts as functional. Put shortly: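 NCI-60 panel, SRB assay. Time-zero plates were TCA-fixed. Compounds came from DMSO stocks and were tested at 100 μM, 10 μM, 1 μM, 0.1 μM and 10 nM for 48 h. Cells were fixed with cold TCA and stained with 0.4% SRB, and the dye was solubilized in 10 mM Tris base with A515 read.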

The next experiment concerns U-251. The experiment in a line: Anticancer activity against human U-251 cells assessed as cell growth inhibition incubated for 48 hrs by SRB method. The class given is functional. Put shortly:
(§2)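 NCI-60 panel, SRB assay. Cells grown in RPMI 1640 with 5% FBS and 2 mM L-glutamine, seeded at 5,000–40,000 cells/well depending on doubling time, and preincubated 24 h at 37 °C with 5% CO2. Time-zero plates were TCA-fixed. Compounds came from DMSO stocks and were tested at 100 μM, 10 μM, 1 μM, 0.1 μM and 10 nM for 48 h. Cells were fixed with cold TCA and stained with 0.4% SRB, and the dye was solubilized in 10 mM Tris base with A515 read.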

Another experiment has as its system SNB-75. The experiment in a line: Anticancer activity against human SNB-75 cells assessed as cell growth inhibition incubated for 48 hrs by SRB method. It counts as functional.
A further experiment concerns NCI-H226. The experiment in a line: Anticancer activity against human NCI-H226 cells assessed as cell growth inhibition incubated for 48 hrs by SRB method. The class given is functional. Put shortly:
as §1

Another experiment concerns UACC-62. The experiment in a line: Anticancer activity against human UACC-62 cells assessed as cell growth inhibition incubated for 48 hrs by SRB method. It counts as functional. In short, it runs like this:
as §2

The test system of the next experiment is TK-10. The experiment in a line: Anticancer activity against human TK-10 cells assessed as cell growth inhibition incubated for 48 hrs by SRB method. The class given is functional. Put shortly:
as §2

The subject of a further experiment is MDA-MB-231. The experiment in a line: Anticancer activity against human MDA-MB-231 cells assessed as cell growth inhibition incubated for 48 hrs by SRB method. The class given is functional. In short, it runs like this: as §1
The subject of a further experiment is OVCAR-3. Put plainly: Anticancer activity against human OVCAR-3 cells assessed as cell growth inhibition incubated for 48 hrs by SRB method. The class given is functional. In short, it runs like this: as §1
For another experiment, the system named is KM12. Put plainly: Anticancer activity against human KM12 cells assessed as cell growth inhibition incubated for 48 hrs by SRB method. It counts as functional. In short, it runs like this:
as §1

The target in experiment [1] is Inhibitor of nuclear factor kappa-B kinase subunit beta (Homo sapiens) (UniProt O14920). The experiment in a line: Inhibition of IKKbeta-mediated NFkappaB activation in human M9-ENL1 cells assessed as inhibition of phosphorylation of p65 at SER-536 residue at 2.5 to 10 uM by immunoblotting analysis. The settings on record: dose 2.5-10 µM. The class given is cell-based. In short, it runs like this:
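Primary M9-ENL AML cells were exposed for 6 h to 2.5, 5.0 and 10 μM, with PTL as reference. Lysates were run on 8–10% SDS-PAGE and transferred to PVDF. Blots were blocked in 5% milk/TBST and probed for phospho-p65 (Ser536). Analyses were done in triplicate.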
For orientation: Immunoblotting shows a protein as a band on a membrane.

For the next experiment, the system named is TMD-231. The experiment in a line: Antiproliferative activity against human TMD-231 cells assessed as inhibition of cell proliferation at 0.5 to 5 uM measured over 4 to 5 days by bromodeoxyuridine incorporation assay. The class given is functional, cell-based. The settings on record: dose 0.5-5 µM, time 4-5 day. Put shortly: (§3)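 Seeded at 500–1000 cells/well, with treatment started one day after plating. Cells were exposed to a range of concentrations for 4–5 days, six wells per condition, and proliferation was read by BrdU incorporation ELISA. Data average two experiments of six technical replicates, and 2–4 biological replicates were run.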

For experiment [2], the target named is Transcription factor p65 (Homo sapiens) (UniProt Q04206). Put plainly: Inhibition of TNFalpha-induced phosphorylation of p65 in human SUM149PT cells at 2 uM by ELISA assay. It counts as cell-based.
Transcription factor p65 (Homo sapiens), sequence (Q04206 whole entry): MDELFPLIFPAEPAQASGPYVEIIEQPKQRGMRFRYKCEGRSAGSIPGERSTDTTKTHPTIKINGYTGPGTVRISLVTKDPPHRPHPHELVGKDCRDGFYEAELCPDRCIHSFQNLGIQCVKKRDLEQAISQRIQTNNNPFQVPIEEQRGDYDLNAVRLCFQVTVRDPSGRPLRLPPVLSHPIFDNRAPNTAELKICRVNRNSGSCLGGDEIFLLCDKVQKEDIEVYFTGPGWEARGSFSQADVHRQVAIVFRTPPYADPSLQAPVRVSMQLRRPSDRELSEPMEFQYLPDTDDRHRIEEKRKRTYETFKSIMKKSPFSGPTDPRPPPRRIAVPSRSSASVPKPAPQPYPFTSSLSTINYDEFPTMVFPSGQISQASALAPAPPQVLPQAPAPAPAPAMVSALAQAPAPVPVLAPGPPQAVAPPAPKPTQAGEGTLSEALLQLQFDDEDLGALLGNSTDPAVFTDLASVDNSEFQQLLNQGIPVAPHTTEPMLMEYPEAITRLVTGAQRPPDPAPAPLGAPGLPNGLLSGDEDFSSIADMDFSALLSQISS
For experiment [3], the system named is OV-MD-231. The experiment in a line: Antiproliferative activity against human OV-MD-231 cells assessed as inhibition of cell proliferation at 0.5 to 5 uM measured over 4 to 5 days by bromodeoxyuridine incorporation assay. The class given is functional, cell-based. Conditions: dose 0.5-5 µM, time 4-5 day. In short, it runs like this: as §3
Experiment [4] addresses Nuclear factor NF-kappa-B p100 subunit (Homo sapiens) (UniProt Q00653). The experiment in a line: Inhibition of NFkB binding with DNA in human SUM149PT cells assessed as reduction in NFkB-DNA binding at 2 uM measured over 3 hrs by electrophoretic mobility shift assay. The class given is cell-based. Put shortly:
(§4)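 Cells were exposed to 0.5 and 2.0 μM for 3 h. EMSA was run on whole-cell lysates with 32P-labelled probes carrying NF-κB binding sites, and an SP-1 probe served as the specificity control.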
(In general: A gel shift assay detects complexes by their altered migration in electrophoresis.)

Another experiment concerns SUM149PT. The experiment in a line: Antiproliferative activity against human SUM149PT cells assessed as inhibition of cell proliferation measured over 4 to 5 days by bromodeoxyuridine incorporation assay. It counts as functional, cell-based. In short, it runs like this: as §3
The target in experiment [5] is Inhibitor of nuclear factor kappa-B kinase subunit alpha (Homo sapiens) (UniProt O15111). Put plainly: Inhibition of TNFalpha-induced IkKalpha in human SUM149PT cells at 0.5 to 2 uM by ELISA assay. It counts as cell-based. The settings on record: dose 0.5-2 µM.
Inhibitor of nuclear factor kappa-B kinase subunit alpha (Homo sapiens), sequence (O15111 whole entry): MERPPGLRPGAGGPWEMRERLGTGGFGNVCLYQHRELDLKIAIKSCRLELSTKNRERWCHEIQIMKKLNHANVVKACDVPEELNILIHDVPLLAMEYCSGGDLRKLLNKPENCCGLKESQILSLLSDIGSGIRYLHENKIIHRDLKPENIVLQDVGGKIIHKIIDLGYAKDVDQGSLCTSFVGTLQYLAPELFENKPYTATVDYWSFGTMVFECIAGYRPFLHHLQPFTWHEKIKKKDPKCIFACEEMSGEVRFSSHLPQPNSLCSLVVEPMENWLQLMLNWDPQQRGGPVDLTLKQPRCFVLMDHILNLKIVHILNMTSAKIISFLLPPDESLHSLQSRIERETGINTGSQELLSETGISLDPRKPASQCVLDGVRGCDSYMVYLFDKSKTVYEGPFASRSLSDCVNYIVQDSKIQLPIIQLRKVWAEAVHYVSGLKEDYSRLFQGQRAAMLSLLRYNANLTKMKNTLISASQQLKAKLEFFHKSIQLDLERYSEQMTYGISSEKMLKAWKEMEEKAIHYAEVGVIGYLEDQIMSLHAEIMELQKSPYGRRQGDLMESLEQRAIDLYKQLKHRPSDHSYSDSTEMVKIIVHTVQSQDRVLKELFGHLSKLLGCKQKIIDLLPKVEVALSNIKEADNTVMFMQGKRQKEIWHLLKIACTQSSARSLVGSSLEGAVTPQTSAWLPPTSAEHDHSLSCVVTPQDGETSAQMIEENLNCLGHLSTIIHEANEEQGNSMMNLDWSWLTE
Experiment [6] relates to OV-MD-231. Put plainly: Inhibition of NFkB binding with DNA in human […] cells assessed as reduction in NFkB-DNA binding at 2 uM measured over 3 hrs by electrophoretic mobility shift assay. The class given is cell-based. Put shortly: as §4
Experiment [7] deals with Transcription factor p65 (Homo sapiens) (UniProt Q04206). Put plainly: Inhibition of TNFalpha-induced p65 phosphorylation in human OV-MD-231 cells at 2 uM by ELISA assay. It counts as cell-based.

Nuclear factor NF-kappa-B p100 subunit (Homo sapiens), sequence (Q00653 whole entry): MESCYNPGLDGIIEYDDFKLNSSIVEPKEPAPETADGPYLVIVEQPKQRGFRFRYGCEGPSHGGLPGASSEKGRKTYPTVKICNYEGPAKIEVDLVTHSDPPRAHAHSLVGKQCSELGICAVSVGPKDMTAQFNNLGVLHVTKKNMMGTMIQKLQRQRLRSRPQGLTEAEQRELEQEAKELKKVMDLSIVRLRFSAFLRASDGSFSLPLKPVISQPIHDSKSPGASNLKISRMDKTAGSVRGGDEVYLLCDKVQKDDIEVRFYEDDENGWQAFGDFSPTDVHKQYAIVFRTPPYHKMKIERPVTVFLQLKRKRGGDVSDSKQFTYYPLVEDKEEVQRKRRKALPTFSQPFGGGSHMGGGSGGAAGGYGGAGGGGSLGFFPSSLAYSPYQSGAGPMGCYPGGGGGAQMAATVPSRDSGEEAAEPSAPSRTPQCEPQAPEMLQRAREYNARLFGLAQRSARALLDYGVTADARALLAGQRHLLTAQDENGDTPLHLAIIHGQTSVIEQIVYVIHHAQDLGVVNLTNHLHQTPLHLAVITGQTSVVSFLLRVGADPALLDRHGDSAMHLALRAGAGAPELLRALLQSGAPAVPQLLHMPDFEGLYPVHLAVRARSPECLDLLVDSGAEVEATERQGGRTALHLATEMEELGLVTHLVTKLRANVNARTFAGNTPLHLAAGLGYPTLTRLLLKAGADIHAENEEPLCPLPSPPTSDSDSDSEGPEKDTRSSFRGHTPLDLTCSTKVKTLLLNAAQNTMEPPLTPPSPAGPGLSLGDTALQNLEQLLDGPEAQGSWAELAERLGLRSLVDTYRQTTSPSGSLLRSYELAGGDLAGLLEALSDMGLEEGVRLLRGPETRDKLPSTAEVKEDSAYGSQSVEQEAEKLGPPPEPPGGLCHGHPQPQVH
Inhibitor of nuclear factor kappa-B kinase subunit beta (Homo sapiens), sequence (O14920 whole entry): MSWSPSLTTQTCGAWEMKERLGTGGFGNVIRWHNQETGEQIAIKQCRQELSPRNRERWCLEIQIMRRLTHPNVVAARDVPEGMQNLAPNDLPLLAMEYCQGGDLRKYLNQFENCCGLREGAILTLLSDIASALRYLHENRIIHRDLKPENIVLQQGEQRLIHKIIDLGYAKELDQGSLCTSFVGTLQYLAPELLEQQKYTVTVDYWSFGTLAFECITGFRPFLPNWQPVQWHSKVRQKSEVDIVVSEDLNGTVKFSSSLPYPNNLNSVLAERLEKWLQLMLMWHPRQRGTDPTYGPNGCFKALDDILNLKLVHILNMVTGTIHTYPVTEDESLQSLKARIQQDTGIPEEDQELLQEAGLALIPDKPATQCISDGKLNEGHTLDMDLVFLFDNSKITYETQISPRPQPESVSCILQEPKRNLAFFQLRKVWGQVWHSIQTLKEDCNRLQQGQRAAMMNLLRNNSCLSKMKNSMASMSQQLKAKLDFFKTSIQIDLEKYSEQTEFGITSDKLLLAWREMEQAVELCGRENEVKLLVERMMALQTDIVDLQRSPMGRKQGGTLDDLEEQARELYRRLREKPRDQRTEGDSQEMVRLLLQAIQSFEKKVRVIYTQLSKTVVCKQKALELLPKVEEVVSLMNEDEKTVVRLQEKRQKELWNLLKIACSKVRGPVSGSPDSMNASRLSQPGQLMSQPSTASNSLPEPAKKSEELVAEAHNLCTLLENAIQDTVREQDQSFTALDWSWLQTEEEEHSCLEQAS

Usually GI50 stands for the concentration giving 50% growth inhibition. With `C=C1C(=O)O[C@H]2[C@H]1CC/C(COC(=O)NCc1cc(OC)cc(OC)c1)=C\CC[C@@]1(C)O[C@@H]21`, the GI50 in the experiment with SF-268 was found to be 2.46 µM; in the experiment with M14, 1.64 µM; in the experiment on OVCAR-8 it was 1.7 µM; with NCI-H322M, 4.72 µM; with 786-0 it was 1.6 µM; with EKVX, 2.06 µM. The GI50 in the experiment on MDA-MB-468 was found to be 0.58 µM; in the experiment on UO-31 it was 0.68 µM; in the experiment with U-251, 3.16 µM; with SNB-75, 1.99 µM; in the experiment on NCI-H226 it was 2.02 µM; in the experiment with UACC-62 it was 1.2 µM. Besides, the GI50 in the experiment with TK-10 is 1.59 µM; in the experiment on MDA-MB-231, 0.72 µM; with OVCAR-3, 0.66 µM; in the experiment on KM12, 2.8 µM.

The term IC50 denotes the concentration needed to halve the response being measured. `C=C1C(=O)O[C@H]2[C@H]1CC/C(COC(=O)NCc1ccc(OC)cc1)=C\CC[C@@]1(C)O[C@@H]21`: the inhibition entry (in experiment [1]; in [4]; in the experiment on OV-MD-231 [6]) was “inactive” throughout. The GI50 in the experiment on SF-268 worked out at 0.75 µM; with M14 it was 0.19 µM; in the experiment on OVCAR-8, 0.49 µM; in the experiment with 786-0, 0.49 µM; in the experiment on EKVX it was 1.29 µM; with MDA-MB-468 it was 0.24 µM. The GI50 amounted to 0.19 µM in the experiment with UO-31; 0.96 µM in the experiment on U-251; 0.74 µM with SNB-75; 0.48 µM in the experiment with NCI-H226; 2.86 µM in the experiment with UACC-62; 0.31 µM in the experiment on TK-10. The concentration for 50% growth inhibition (GI50) in the experiment with MDA-MB-231 is 0.37 µM; in the experiment with KM12, 2.35 µM. Moreover, the inhibition result (with TMD-231; in experiment [2]; in the experiment on OV-MD-231 [3]; in experiment [5]; in [7]) was “Active” in each case. In addition, in the experiment on SUM149PT, the IC50 is under 1 µM.

Turning to `C=C1C(=O)O[C@H]2[C@H]1CC/C(COC(=O)NCCc1ccc(OC)cc1)=C\CC[C@@]1(C)O[C@@H]21`, the GI50 in the experiment with SF-268 turned out to be 10.6 µM; in the experiment with M14, 1.98 µM; in the experiment with OVCAR-8 it was 3.41 µM; in the experiment with NCI-H322M, 12.6 µM; in the experiment with 786-0 it was 2.77 µM; in the experiment with EKVX, 7.45 µM. Besides, the GI50 is 1.55 µM with MDA-MB-468; 1.55 µM in the experiment on UO-31; 11.1 µM with U-251; 4.09 µM in the experiment with SNB-75; 4.11 µM in the experiment with NCI-H226; 1.71 µM with UACC-62. Moreover, the figures for the GI50 in the experiment on TK-10, with MDA-MB-231 and in the experiment on KM12 were 2.52 µM, 1.92 µM and 8.36 µM, respectively.

With `C=C1C(=O)O[C@H]2[C@H]1CC/C(COC(=O)NCc1ccccc1OC)=C\CC[C@@]1(C)O[C@@H]21`, the GI50 is 2.2 µM in the experiment with SF-268; 1.1 µM in the experiment on M14; 1.78 µM with OVCAR-8; 2.45 µM in the experiment on 786-0; 1.98 µM in the experiment with EKVX; 0.66 µM in the experiment with MDA-MB-468. Moreover, the GI50 was 1.04 µM with UO-31; 2.2 µM with U-251; 2.44 µM with SNB-75; 2.11 µM in the experiment with NCI-H226; 1.84 µM in the experiment with UACC-62; 1.38 µM in the experiment with TK-10. The figures for the GI50 in the experiment on MDA-MB-231 and with KM12 were 0.69 µM and 3.53 µM, respectively.

Source of the values: ChEMBL document CHEMBL5055631, “Antitumor properties of novel sesquiterpene lactone analogs as NFκB inhibitors that bind to the IKKβ ubiquitin-like domain (ULD)” (Eur J Med Chem, 2021).
